Screens: PubChem BioAssay, several laboratories
NR2E3 ag-1 – activates human photoreceptor nuclear receptor NR2E3; Q9Y5X4; GST-NR2E3/biotin-RetCOR TR-FRET, 1536-well; inhibition of corepressor binding, % at 4.78 µM; 320,000 compounds, 0.12% hits; AID 2300;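 active = percent inhibition above the cutoff of mean plus 3 SD of all tested compounds, set per screening campaign, cut at about 20% in these data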;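 also: 0% = DMSO wells and 100% = biotin wells as full block of FRET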
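Format: 1536-well format; test system: GST-NR2E3 and biotin-RetCOR proteins; read-out basis: percent inhibition of TR-FRET ratio; timing: 5 h incubation at 4 °C; detection: time-resolved FRET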
JMJD2C inh – human JMJD2C demethylase inhibition | inhibition, % at 2.35 µM | 330,000 compounds, 0.069% hits | GST-JMJD2C(1-420) H3K9me3 demethylation, DELFIA europium | AID 2099;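 active = more than half of a compound's replicate wells show inhibition beyond 50%, single wells judged on their own value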;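 also: signal counts dimethyl H3K9 product captured on neutravidin plate; 0% = median of DMSO wells and 100% = 0.3 times that DMSO median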
Target sequence (Q9H3R0 1-420 limits assumed): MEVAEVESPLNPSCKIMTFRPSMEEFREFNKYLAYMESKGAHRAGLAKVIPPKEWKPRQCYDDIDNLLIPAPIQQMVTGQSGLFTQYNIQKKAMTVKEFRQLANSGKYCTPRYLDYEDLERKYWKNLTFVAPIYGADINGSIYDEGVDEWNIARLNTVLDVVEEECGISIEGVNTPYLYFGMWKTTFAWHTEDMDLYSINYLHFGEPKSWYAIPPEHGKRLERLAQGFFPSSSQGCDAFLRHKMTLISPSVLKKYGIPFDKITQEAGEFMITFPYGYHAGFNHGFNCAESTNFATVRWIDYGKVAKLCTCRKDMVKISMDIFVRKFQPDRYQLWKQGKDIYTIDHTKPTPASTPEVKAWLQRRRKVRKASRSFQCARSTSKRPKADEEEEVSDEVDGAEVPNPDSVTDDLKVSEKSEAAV
Furin inhibitor – blocks human furin protease activity | P09958 | purified furin, fluorogenic substrate cleavage | inhibition, % at 20 µM or 30 µM | 220,000 compounds, 0.061% hits; in the data active = inhibition above about 25%
EP2 antag – EP2 receptor (human) inhibition; C6 glioma cells expressing human EP2, cAMP TR-FRET; cells stimulated with saturating PGE2; inhibition, % at 25 µM; 260,000 compounds, 0.52% hits;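 active = percent inhibition above 40 after rounding to a whole number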;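 also: rat C6 glioma host cells with rolipram phosphodiesterase inhibitor present; the protocol text gives 20 µM as final concentration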
NR2E3 ag-2 – human photoreceptor-specific nuclear receptor agonism; Q9Y5X4; CHO-S Gal4-NCOR/VP16-NR2E3 two-hybrid, luciferase; inhibition of corepressor binding, % at 3.98 µM; 360,000 compounds, 0.35% hits; AID 602229;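 active = inhibition above the mean of all tested compounds plus 3 SD, cut at about 70% in these data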;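 also: 0% = DMSO with NR2E3 transfected cells and 100% = cells lacking NR2E3 construct; higher means lower luciferase signal from less NR2E3 corepressor binding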
EP2 mod – EP2 receptor (human) modulation; induction, % at 25 µM; P43116; EP2-expressing cells, cAMP HTRF FRET, PGE2 co-stimulation; 260,000 compounds, 0.83% hits;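 active = compounds whose cAMP rise, as percent of the full-agonist control response, exceeds 60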;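 also: rat C6 glioma line stably carrying human EP2 under a CMV promoter; the protocol text gives 20 µM as final concentration; 100% = response of wells given 1 µM PGE2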
* = called active by the depositor; ! = not active in a repeat. Rows were chosen to be rich in hits. Some 1.3% of all compounds tested hit in one or more screens of this group.

CC(O)CNc1nc2ccccc2n1CC(=O)NC12CC3CC(CC(C3)C1)C2 (stereo unspecified) was read as NR2E3 ag-1 -1, JMJD2C inh 51*, Furin inhibitor -27, EP2 antag 3, NR2E3 ag-2 0 and EP2 mod -20.
Screening CCc1nn(CC(=O)OC(C)C)c(=O)c2cc3sccc3n12 returned EP2 mod 4.
Screening CCCC(=O)NC1CC(C)(C)NC(C)(C)C1 returned EP2 antag 9 and EP2 mod -19.
Screening COc1cc(/C=C2/C(=O)NN(c3cccc(C)c3)C2=O)ccc1OC(=O)c1ccco1 returned NR2E3 ag-1 1, JMJD2C inh -10, Furin inhibitor -15, EP2 antag 41*, NR2E3 ag-2 -9 and EP2 mod -22.
`Cc1cc(O)c(Sc2ncn[nH]2)cc1NS(=O)(=O)c1ccc(Cl)cc1` gave NR2E3 ag-1 2, JMJD2C inh -3 and NR2E3 ag-2 14.
CNc1nc(OCC(F)(F)F)nc(OCC(F)(F)F)n1 was read as NR2E3 ag-1 -3, JMJD2C inh 2 and NR2E3 ag-2 -1.
O=C(CNc1ccc(C(F)(F)F)cc1)Nc1cccc(S(=O)(=O)N2CCCC2)c1 was read as NR2E3 ag-1 1, JMJD2C inh -4 and NR2E3 ag-2 -30.
For N=C(N)SCc1ccc(Cl)cc1Cl (tested in a mixture with another compound) the results were EP2 antag 53* and EP2 mod -32.
Cc1cc(O)c2c(c1O)C(=O)[C@]13C(=C2O)C(=O)[C@@H]2[C@@H](O)[C@H]1[C@@H]1[C@H](O)[C@H]3C(=O)C3=C(O)c4c(O)cc(C)c(O)c4C(=O)[C@]312 was read as NR2E3 ag-2 101*.
Cc1ccc(NC(=O)CN2C(=O)C(C)(C)Oc3ccc(C(=O)NC(C)C)cc32)cc1C was read as EP2 antag 11 and EP2 mod -5.
`CCN1CCN(C2=CC3=CC(=C(C#N)C#N)CCC3CC2)CC1` (stereo unspecified) gave Furin inhibitor 28*, EP2 antag 3, NR2E3 ag-2 -15 and EP2 mod -78.
Screening CCCC(c1cc(C(C)(C)C)c(O)cc1C)c1cc(C(C)(C)C)c(O)cc1C returned EP2 antag 64* and EP2 mod 26.
O=C(O)CCC(=O)c1ccc2ccc3cccc4ccc1c2c34 was read as NR2E3 ag-1 -2, JMJD2C inh -8, Furin inhibitor -24, EP2 antag 53*! and EP2 mod -23.
For Fc1ccccc1CSc1ncnc2c1ncn2C1CCCO1 (stereo unspecified) the results were NR2E3 ag-2 -55.
Screening FC(F)(F)c1ccc(-c2nc3ccccc3s2)cc1 returned NR2E3 ag-2 -37.
For C[C@H]1CCCC2(CC[N+](C)(CCC[N+](C)(C)C)CC2)C1 (stereo partly specified) the results were EP2 antag 48* and EP2 mod 8.
For COCCN1C(=O)C(O)=C(C(=O)c2ccc(C)o2)C1c1ccc(OC)c(OC)c1 (stereo unspecified) the results were EP2 antag 11 and EP2 mod -1.
CCOC(=O)c1cc2sccc2n1Cc1cccc(F)c1 was read as EP2 antag 9 and EP2 mod 85*.
CCCCOc1ccc2c(C)cc(=O)oc2c1OCCCC was read as NR2E3 ag-1 -1, JMJD2C inh -2, Furin inhibitor -12, EP2 antag 0, NR2E3 ag-2 -5 and EP2 mod 62*.
CCOc1cc(C)nc(NCc2ccccc2)n1 was read as NR2E3 ag-1 -3, JMJD2C inh inconclusive, Furin inhibitor -25, EP2 antag 3, NR2E3 ag-2 -4 and EP2 mod 63*.
Cc1ccc([C@H]2C(C(=O)O)=CC[C@@H](c3ccc(Cl)cc3)N2S(=O)(=O)c2ccc(C)cc2)cc1 was read as JMJD2C inh -4 and NR2E3 ag-2 26.
O=C1C2C(c3ccccc3)C=CC(c3ccccc3)C2C(=O)N1c1cccnc1 (stereo unspecified) was read as NR2E3 ag-1 1, JMJD2C inh -7, Furin inhibitor -19, EP2 antag 7, NR2E3 ag-2 -8 and EP2 mod 36.
CCN(Cc1ccccc1)C(c1ccc(C)cc1)c1nnnn1C(C)(C)C (stereo unspecified) was read as NR2E3 ag-1 0, JMJD2C inh 9, Furin inhibitor -5, EP2 antag 10, NR2E3 ag-2 -7 and EP2 mod 61*.
`CC(C)(C)C1CCC2(CC1)C(C#N)=C(SCC(=O)Nc1ccccc1)NC(=O)C2C#N` (stereo unspecified) gave NR2E3 ag-1 -5, JMJD2C inh 2, Furin inhibitor -27, EP2 antag 7, NR2E3 ag-2 100* and EP2 mod 14.
`CCC(C(=O)OC)n1c(-c2ccccc2)nc2ccccc2c1=O` (stereo unspecified) gave NR2E3 ag-1 -2, JMJD2C inh -4, Furin inhibitor -19, EP2 antag 7, NR2E3 ag-2 11 and EP2 mod 69*!.
`COc1ccc(C)cc1NS(=O)(=O)c1ccc2c(c1)NC(=O)C(C)S2` (stereo unspecified) gave NR2E3 ag-1 1, JMJD2C inh -2 and NR2E3 ag-2 8.
COC(=O)c1ccccc1NC(=O)CSc1ncccc1-c1nc2ccccc2[nH]1 was read as EP2 antag 12 and EP2 mod -30.
For O=C(Nc1nnc(-c2ccccc2Cl)o1)c1nc2ccccc2s1 the results were NR2E3 ag-1 0, JMJD2C inh 0, Furin inhibitor -20, EP2 antag 91*, NR2E3 ag-2 22 and EP2 mod -61.
`CCC(=O)Nc1ccc(NC(=O)CSc2ncnc3sc(C)c(C)c23)cc1C` gave EP2 antag 10 and EP2 mod 1.
`COCCn1nnnc1CN(Cc1ccc(F)cc1)Cc1cc2cc3c(cc2[nH]c1=O)OCCO3` gave EP2 antag 11 and EP2 mod -15.
For O=C(O)CSc1nc2ccccc2s1 the results were NR2E3 ag-1 1, JMJD2C inh 11, Furin inhibitor -6, EP2 antag 7, NR2E3 ag-2 8 and EP2 mod -8.
CC[n+]1c(/C=C/N(C)c2ccccc2)n(-c2ccccc2)c2ccc(-c3nc4ccccc4s3)cc21 was read as NR2E3 ag-1 -1, JMJD2C inh -31 and NR2E3 ag-2 91*.
